The values that follow come from ChEMBL document CHEMBL5715941, “AZD1152, a selective inhibitor of Aurora B kinase, inhibits human tumor xenograft growth by inducing apoptosis” (Clin Cancer Res, 2007).

One may read the inhibition in vivo as the percentage by which the read-out fell short of the control.

Active and inactive are the calls of the source. No cut-off for these calls is given here.

Assay [1] deals with SW-620. The assay can be described thus: Induction of polyploidy in human SW620 cells at 300 nmol/L incubated for 48 hrs by flow cytometry analysis. Type of assay: functional, cell-based. Put shortly:
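SW620 cells were grown in L-15 with 10% heat-inactivated FCS at 37°C without CO2. They were exposed to AZD1152-HQPA for 0, 24 or 48 h, fixed in 70% ethanol at −20°C overnight, stained with propidium iodide (10 µg/mL) plus RNase (100 µg/mL), and DNA content was read by flow cytometry.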
For orientation: Flow cytometry measures light scatter and fluorescence of single cells or particles in a stream.

Assay [2] has as its system SW-620. The assay can be described thus: Antitumor activity against human SW620 cells xenografted in Swiss nude mouse assessed as reduction in proportion of PhH3-positive cells within the G2-M phase at 70 mg/kg/day, sc measured over 48 hrs by flow cytometry analysis. Type of assay: functional, organism-based. The gist of the method:
(§1)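 Male nude mice with palpable s.c. SW620 tumors (n = 4/group) received AZD1152 (0.5-150 mg/kg/d) or vehicle by constant 48-h s.c. mini-pump infusion. Tumors were then excised, fixed and disaggregated. Flow cytometry with propidium iodide gave DNA content (2N, 4N, >4N), and rabbit anti-PhH3 with fluorescein anti-rabbit IgG gave PhH3-positive cells (%).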
On the technique in general: A xenograft is tissue or cells of one species grown in another, often human tumour cells in immunodeficient mice.

Assay [3] concerns SW-620. The assay can be described thus: Antitumor activity against human SW620 cells xenografted in Swiss nude mouse assessed as accumulation in proportion of 2N DNA content at 70 mg/kg/day, sc over 48 hrs by flow cytometry analysis relative to control. Type of assay: functional. Put shortly: as §1
The test system of assay [4] is SW-620. The assay can be described thus: Antitumor activity against human SW620 cells xenografted in Swiss nude mouse assessed as accumulation in proportion of 4N DNA content at 70 mg/kg/day, sc over 48 hrs by flow cytometry analysis relative to control. Type of assay: functional. Put shortly: as §1
In assay [5] the test system is SW-620. The assay can be described thus: Antitumor activity against human SW620 cells xenografted in immunodeficient Swiss athymic mouse assessed as inhibition of tumor volume at 150 mg/kg/day, sc for 48 hrs on days 7 to 9 and measured on day 23 relative to control. The format is functional. To be noted: SW-620, 408 h, time 17 day. The gist of the method: (§2)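 Male Swiss athymic nude mice, 8-12 wk; tumor cells (1×10^6-1×10^7, 50:50 Matrigel) implanted s.c. on flank. Randomized (n = 8-11) at 0.2-0.5 cm3. AZD1152 in Tris buffer pH 9, or vehicle (0.3 mol/L Tris), by 48-h s.c. osmotic mini-pump infusion (two 24-h pumps in sequence). Caliper volumes up to 3×/week; growth inhibition from change in control vs treated volume; one-tailed t test.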

Assay [6] deals with SW-620. The assay can be described thus: Antitumor activity against human SW620 cells xenografted in immunodeficient Swiss athymic mouse assessed as maximum inhibition of tumor volume at 10 mg/kg/day, sc for 48 hrs on days 7 to 9 and measured on day 10 relative to control. Type of assay: functional. The note with it: SW-620, 96 h, time 4 day. The gist of the method:
as §2

For assay [7], the system named is SW-620. The assay can be described thus: Antitumor activity against human SW620 cells xenografted in immunodeficient Swiss athymic mouse assessed as maximum inhibition of tumor volume at 25 mg/kg/day, ip for 4 days on days 6 to 9 and measured on day 13 relative to control. The format is functional. The note with it: SW-620, 192 h, time 8 day. Put shortly: (§3)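 Male Swiss nude mice bearing s.c. flank SW620 xenografts (cells in Matrigel), randomized (n = 8-11) at 0.2-0.3 cm3. AZD1152 in Tris buffer pH 9, or vehicle, given as a once-daily i.v. or i.p. bolus. Caliper volumes up to 3×/week; inhibition from change in control vs treated volume; one-tailed t test.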

Assay [8] relates to SW-620. The assay can be described thus: Antitumor activity against human SW620 cells xenografted in immunodeficient Swiss athymic mouse assessed as inhibition of tumor volume at 25 mg/kg/day, iv for 3 days on days 6 to 8 and measured on day 24 relative to control. The format is functional. To be noted: SW-620, 456 h, time 19 day. Put shortly: as §3
Another assay relates to COLO 205. The assay can be described thus: Antitumor activity against human COLO 205 cells xenografted in immunodeficient Swiss athymic mouse assessed as inhibition of tumor volume at 150 mg/kg/day, sc for 48 hrs on days 5 to 7 and measured on day 21 relative to control. The format is functional. The note with it: COLO 205, 408 h, time 17 day. Put shortly:
as §2

Assay [9] relates to HCT-116. The assay can be described thus: Antitumor activity against human HCT-116 cells xenografted in immunodeficient Swiss athymic mouse assessed as maximum inhibition of tumor volume at 150 mg/kg/day, sc for 48 hrs on days 11 to 13 and measured on day 18 relative to control. Type of assay: functional. To be noted: HCT-116, 192 h, time 8 day. Put shortly:
as §2

The subject of assay [10] is HCT-116. The assay can be described thus: Antitumor activity against human HCT-116 cells xenografted in immunodeficient Swiss athymic mouse assessed as inhibition of tumor volume at 150 mg/kg/day, sc for 48 hrs on days 11 to 13 and measured on day 25 relative to control. Type of assay: functional. To be noted: HCT-116, 360 h, time 15 day. The gist of the method:
as §2

A further assay has as its system Calu-6. The assay can be described thus: Antitumor activity against human Calu-6 cells xenografted in immunodeficient Swiss athymic mouse assessed as maximum inhibition of tumor volume at 150 mg/kg/day, sc for 48 hrs on days 20 to 22 and measured on day 29 relative to control. Type of assay: functional. To be noted: Calu-6, 240 h, time 10 day. The gist of the method:
as §2

Assay [11] has as its system HL-60. The assay can be described thus: Antitumor activity against human HL-60 cells xenografted in immunodeficient Swiss athymic mouse assessed as maximum inhibition of tumor volume at 150 mg/kg/day, sc for 48 hrs on days 16 to 18 and measured on day 18 relative to control. The format is functional. The note with it: HL-60, 72 h, time 3 day. The gist of the method: as §2

Assay [12] relates to HL-60. The assay can be described thus: Antitumor activity against human HL-60 cells xenografted in immunodeficient Swiss athymic mouse assessed as inhibition of tumor volume at 150 mg/kg/day, sc for 48 hrs on days 16 to 18 and measured on day 35 relative to control. The note with it: HL-60, 480 h, time 20 day. The format is functional. Put shortly:
as §2

The test system of assay [13] is SW-620. The assay can be described thus: Antitumor activity against human SW620 cells xenografted in nude athymic rat assessed as tumor growth inhibition at 25 mg/kg/day, iv for 4 consecutive days and measured at 8 day relative to control. The format is functional. To be noted: SW-620, 192 h. Put shortly:
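Male nude rats with established SW620 xenografts, randomized at 0.5-1 cm3, received vehicle or AZD1152 (25 mg/kg, in Tris pH 9) as a once-daily i.v. bolus for 4 consecutive days. Tumor volume was measured by caliper (n = 10); growth inhibition relative to vehicle.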

Assay [14] relates to SW-620. The assay can be described thus: Antitumor activity against human SW620 cells xenografted in nude athymic rat assessed as high degree of pleomorphism at 25 mg/kg/day, iv for 4 consecutive days and measured on 5 day by H&E staining based immunohistochemistry analysis. Type of assay: functional, organism-based. Put shortly:
(§4)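 Nude rats bearing SW620 tumors were dosed i.v. with AZD1152 at 25 mg/kg/d or with vehicle on days 1-4. Subgroups (n = 3) were killed at set days. Tumor and bone marrow sections were H&E-stained and examined histologically.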

For assay [15], the system named is SW-620. The assay can be described thus: Antitumor activity against human SW620 cells xenografted in nude athymic rat assessed as larger multinucleated tumor cells at 25 mg/kg/day, iv for 4 consecutive days and measured on 9 day by H&E staining based immunohistochemistry analysis. The format is functional, organism-based. Put shortly: as §4
In assay [16] the test system is SW-620. The assay can be described thus: Antitumor activity against human SW620 cells xenografted in nude athymic rat assessed as normal appearance in bone marrow at 25 mg/kg/day, iv for 4 consecutive days and measured on 9 day by H&E staining based immunohistochemistry analysis. Type of assay: functional, organism-based. The gist of the method:
as §4

Assay [17] concerns SW-620. The assay can be described thus: Antitumor activity against human SW620 cells xenografted in nude athymic rat assessed as myelosuppression at 25 mg/kg/day, iv for 4 consecutive days by flow cytometric analysis. To be noted: time 4.0 day. The format is functional, organism-based.

For `CCN(CCCOc1ccc2c(Nc3cc(CC(=O)Nc4cccc(F)c4)[nH]n3)ncnc2c1)CCOP(=O)(O)O` [BARASERTIB], the outcome in the assay with SW-620 [1], with SW-620 [2], in the assay with SW-620 [14], in the assay with SW-620 [15] and in the assay on SW-620 [17] was Active. The results for the Activity with SW-620 [3] and in the assay on SW-620 [4] were 35% and 56%, respectively. In addition, the inhibition in vivo at 150 mg/kg/day is 87% in the assay with SW-620 [5]; 94% in the assay on COLO 205; 93% in the assay on HCT-116 [9]; 74% in the assay on HCT-116 [10]; 67% with Calu-6; over 100% with HL-60 [11]. The inhibition in vivo at 150 mg/kg/day in the assay on HL-60 [12] was over 100%. Further, in the assay with SW-620 [6], the inhibition in vivo at 10 mg/kg/day was 55%. For the same molecule, the inhibition in vivo at 25 mg/kg/day was 65% in the assay on SW-620 [7], 47% in the assay on SW-620 [8] and 93% with SW-620 [13]. Besides, the outcome in the assay with SW-620 [16] was inactive.
